Legend:
[1] = tested on: Raji; experiment: Survival of Raji cells at 0.32 nmol by trypan blue staining method; format: functional, Homo sapiens
In short: (§1)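 Raji cells (EBV genome-carrying, non-producer) grown to 10⁶ cells/mL, centrifuged, resuspended in RPMI 1640 with 10% FCS, 4 mM n-butyric acid and 32 pmol TPA (20 ng/mL), plus test compound in DMSO (32, 16, 3.2 or 0.32 nmol; 1000–10 mol ratio/TPA). Incubated 37 °C, 48 h; viability counted by hemocytometer with Trypan Blue; ≥60% survival required.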

[2] = tested on: Raji; experiment: Survival of Raji cells at 16 nmol by trypan blue staining method; format: functional, Homo sapiens; in short: as §1
[3] = tested on: Human gammaherpesvirus 4; experiment: TPA-induced EBV early antigen activation in Raji cells at 16 nmol relative to control
[4] = tested on: Human gammaherpesvirus 4; experiment: TPA-induced EBV early antigen activation in Raji cells at 32 nmol relative to control
[5] = tested on: Raji; experiment: Survival of Raji cells at 32 nmol by trypan blue staining method; format: functional, Homo sapiens; in short: as §1
[6] = tested on: Raji; experiment: Survival of Raji cells at 3.2 nmol by trypan blue staining method; format: functional, Homo sapiens; in short: as §1
[7] = tested on: Human gammaherpesvirus 4; experiment: TPA-induced EBV early antigen activation in Raji cells at 0.32 nmol relative to control
[8] = tested on: Human gammaherpesvirus 4; experiment: TPA-induced EBV early antigen activation in Raji cells at 3.2 nmol relative to control
[9] = species on record: Mus musculus; experiment: Inhibition of TPA-induced skin tumor in SENCAR mouse assessed as reduction of skin papilloma at 85 nmol after 10 weeks; format: functional; parameters: scale not given: the % may be the effect or the level left
[10] = species on record: Mus musculus; experiment: Inhibition of TPA-induced skin tumor in SENCAR mouse assessed as reduction of skin papilloma at 85 nmol after 20 weeks; format: functional; parameters: scale not given: the % may be the effect or the level left

| Compound | Survival [1] [%] | Survival [2] [%] | EBV-EA activation [3] [%] | EBV-EA activation [4] [%] | Survival [5] [%] | Survival [6] [%] | EBV-EA activation [7] [%] | EBV-EA activation [8] [%] | Activity [9] [%] | Activity [10] [%] |
| --- | --- | --- | --- | --- | --- | --- | --- | --- | --- | --- |
| COc1c(C/C=C/c2ccccc2)cc(C/C=C/c2ccccc2)c(OC)c1OC | >80 | >80 | 39.8 | 12.6 | 60 | >80 | 100 | 75.2 | – | – |
| COc1ccc(C/C=C/c2ccccc2)c(OC)c1OC | >80 | >80 | 41.5 | 14.2 | 60 | >80 | 100 | 76.6 | – | – |
| COc1ccc(C/C=C/c2ccccc2)c(O)c1 | >80 | >80 | 45.1 | 20.7 | 60 | >80 | 100 | 73.7 | – | – |
| COc1ccc(C/C=C/c2ccccc2)c(OC)c1O | >80 | >80 | 41.2 | 14.1 | 60 | >80 | 100 | 76.9 | – | – |
| COc1cc(/C=C/Cc2ccc(O)c(O)c2OC)ccc1O | >80 | >80 | 43.7 | 7.5 | 60 | >80 | 95.7 | 70.2 | – | – |
| COc1c(C/C=C/c2ccccc2)cc(C/C=C/c2ccccc2)c(O)c1OC | >80 | >80 | 46.4 | 15.9 | 60 | >80 | 100 | 75.6 | – | – |
| COc1cc(/C=C/Cc2ccc(OC)c(OCC=C(C)C)c2O)ccc1OCC=C(C)C | >80 | >80 | 27.5 | 0 | 70 | >80 | 89.1 | 68.6 | 87 | 53 |
| COc1ccc(C/C=C/c2ccccc2)c(OCC=C(C)C)c1 | >80 | >80 | 29.9 | 0 | 70 | >80 | 91.7 | 67.8 | – | – |
| COc1cc(/C=C/Cc2ccc(OC)c(O)c2O)ccc1O | >80 | >80 | 45.5 | 8.7 | 60 | >80 | 95.7 | 73.2 | – | – |
| COc1cc(/C=C/Cc2ccc(OC)c(O)c2OCC=C(C)C)ccc1O | >80 | >80 | 27.8 | 0 | 70 | >80 | 88.1 | 63.2 | – | – |
| COc1cc(O)ccc1C/C=C/c1ccccc1 | >80 | >80 | 44.7 | 18.1 | 60 | >80 | 100 | 73.2 | – | – |
| COc1c(C/C=C/c2ccccc2)ccc(O)c1O [HYDROXYOBUSTYRENE] | >80 | >80 | 41.3 | 10.2 | 60 | >80 | 100 | 71 | – | – |
| COc1cc(/C=C/Cc2ccc(OC)c(OCC=C(C)C)c2O)ccc1O | >80 | >80 | 28.3 | 0 | 70 | >80 | 87.1 | 64.2 | – | – |
| COc1c(C/C=C/c2ccccc2)ccc(O)c1C/C=C/c1ccccc1 | >80 | >80 | 41.5 | 12.8 | 60 | >80 | 100 | 68.2 | – | – |
| COc1cc(OCC=C(C)C)ccc1C/C=C/c1ccccc1 | >80 | >80 | 29.3 | 0 | 70 | >80 | 87.6 | 65.2 | – | – |

Source: ChEMBL document CHEMBL1147206, “Synthetic cinnamylphenol derivatives as cancer chemopreventive agents” (2007)
